This passage reports Km and Vmax results from ChEMBL document CHEMBL4371016, “Proline- and Arginine-Rich Peptides as Flexible Allosteric Modulators of Human Proteasome Activity” (J Med Chem, 2019).

Compound in series [1]: CC(C)C[C@H](NC(=O)[C@H](Cc1ccc(O)cc1)NC(=O)[C@@H]1CCCN1C(=O)[C@@H]1CCCN1C(=O)[C@H](CCCNC(=N)N)NC(=O)[C@@H]1CCCN1C(=O)[C@H](CCCNC(=N)N)NC(=O)[C@H](CCCNC(=N)N)NC(=O)[C@@H](N)CCCNC(=N)N)C(=O)N1CCC[C@H]1C(=O)N[C@@H](CCCNC(=N)N)C(=O)N[C@@H](Cc1c[nH]c2ccccc12)C(=O)NCC(=O)O
The series is described as follows: (§1) Non-competitive mixed-type inhibition of SDS-activated human erythrocytes 20S proteasome chymotrypsin like activity assessed as substrate Km using Suc-LLVY-AMC as substrate measured every 2 mins up to 60 mins by fluorescence assay. In short, it runs like this:
(§2)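 SDS-activated CP at 1.4 nM. Suc-LLVY-AMC varied from 20 to 200 μM at inhibitor levels of 0.05, 0.1 and 0.2 μM. Fluorescence read kinetically at 37 °C. […] Three independent replicates.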

Compound in series [2]: CC(C)C[C@H](NC(=O)[C@H](Cc1ccc(O)cc1)NC(=O)[C@H](CCCNC(=N)N)NC(=O)[C@H](CCCNC(=N)N)NC(=O)[C@@H](N)CCCNC(=N)N)C(=O)N1CCC[C@H]1C(=O)N[C@@H](CCCNC(=N)N)C(=O)N[C@@H](Cc1c[nH]c2ccccc12)C(=O)NCC(N)=O
Described as §1. In short, it runs like this: as §2

Compound in series [3]: CC(C)C[C@H](NC(=O)[C@H](Cc1ccc(O)cc1)NC(=O)[C@@H]1CCCN1C(=O)[C@@H]1CCCN1C(=O)[C@H](CCCNC(=N)N)NC(=O)[C@@H]1CCCN1C(=O)[C@H](CCCNC(=N)N)NC(=O)[C@H](CCCNC(=N)N)NC(=O)[C@@H](N)CCCNC(=N)N)C(=O)N1CCC[C@H]1C(=O)N[C@@H](CCCNC(=N)N)C(=O)N[C@@H](Cc1c[nH]c2ccccc12)C(=O)NCC(=O)O
As to the kind of experiment: (§3) Non-competitive mixed-type inhibition of SDS-activated human erythrocytes 20S proteasome chymotrypsin like activity assessed as substrate Vmax using Suc-LLVY-AMC as substrate measured every 2 mins up to 60 mins by fluorescence assay. A digest of the protocol:
as §2

Compound in series [4]: CC(C)C[C@H](NC(=O)[C@H](Cc1ccc(O)cc1)NC(=O)[C@H](CCCNC(=N)N)NC(=O)[C@H](CCCNC(=N)N)NC(=O)[C@@H](N)CCCNC(=N)N)C(=O)N1CCC[C@H]1C(=O)N[C@@H](CCCNC(=N)N)C(=O)N[C@@H](Cc1c[nH]c2ccccc12)C(=O)NCC(N)=O
Described as §3. A digest of the protocol: as §2

B1: Proteasome Macropain subunit MB1 (Homo sapiens), P28074 (protein)
chain: MALASVLERPLPVNQRGFFGLGGRADLLDLGPGSLSDGLSLAAPGWGVPEEPGIEMLHGTTTLAFKFRHGVIVAADSRATAGAYIASQTVKKVIEINPYLLGTMAGGAADCSFWERLLARQCRIYELRNKERISVAAASKLLANMVYQYKGMGLSMGTMICGWDKRGPGLYYVDSEGNRISGATFSVGSGSVYAYGVMDRGYSYDLEVEQAYDLARRAIYQATYRDAYSGGAVNLYHVREDGWIRVSSDNVADLHEKYSGSTP
Usually Km stands for the substrate concentration at which the rate is half of its maximum. In the case of B1, the Km in series [1] came out at 17.4 µM; in series [2], 14 µM. Also, the Vmax amounted to 13.6 s⁻¹ in series [3] and 13.5 s⁻¹ in series [4].
